Experimental data from ChEMBL document CHEMBL4017544 (J Med Chem, 2017).
≈ marks a conversion by molar mass, not a printed value. Calls of active or inactive are those of the source. The rule behind the calls is not given here.

Legend:
[1] = target: T1, Inhibitor of nuclear factor kappa-B kinase subunit beta (Homo sapiens) (UniProt O14920); assay: Inhibition of IKKbeta (unknown origin) transfected in HEK293 cells assessed as reduction in TNFalpha-induced upregulation of COX2 protein expression at 200 to 1000 nM administered 6 hrs after TNFalpha stimulation measured for 24 hrs by Western blot method; type: cell-based
T1 sequence (whole entry): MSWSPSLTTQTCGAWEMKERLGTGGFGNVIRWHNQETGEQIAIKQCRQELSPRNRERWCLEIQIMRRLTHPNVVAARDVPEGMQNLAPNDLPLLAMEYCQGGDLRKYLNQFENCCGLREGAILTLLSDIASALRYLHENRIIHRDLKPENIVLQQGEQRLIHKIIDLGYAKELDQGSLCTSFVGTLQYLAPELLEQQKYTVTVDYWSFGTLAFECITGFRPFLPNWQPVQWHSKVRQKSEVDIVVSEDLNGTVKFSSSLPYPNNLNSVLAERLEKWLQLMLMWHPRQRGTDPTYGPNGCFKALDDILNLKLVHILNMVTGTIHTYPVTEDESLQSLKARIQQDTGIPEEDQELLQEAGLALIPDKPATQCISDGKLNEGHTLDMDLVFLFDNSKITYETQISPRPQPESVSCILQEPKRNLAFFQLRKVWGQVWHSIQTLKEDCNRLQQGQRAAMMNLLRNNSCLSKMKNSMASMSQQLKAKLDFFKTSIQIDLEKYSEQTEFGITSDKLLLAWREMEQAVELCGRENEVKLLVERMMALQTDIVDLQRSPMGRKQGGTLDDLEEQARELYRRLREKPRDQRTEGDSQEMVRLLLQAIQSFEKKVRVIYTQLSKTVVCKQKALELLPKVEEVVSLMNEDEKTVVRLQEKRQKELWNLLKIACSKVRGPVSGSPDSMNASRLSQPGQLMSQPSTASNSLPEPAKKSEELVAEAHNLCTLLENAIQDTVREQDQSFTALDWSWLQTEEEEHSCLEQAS
Method in brief: (§1)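 HEK293 cells pretreated with TNF-α (10 ng/mL) for 6 h, then given compound at 200 or 1000 nM for 24 h, in triplicate; nuclear and cytosolic p65, iNOS and COX2 protein by western blot; mean ± SD from three experiments.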

[2] = Acute toxicity in ip dosed ICR mouse assessed as lethality administered daily for 7 days; type: organism-based; conditions: in vivo
Method in brief: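 Intraperitoneal dosing of ICR mice once daily for 7 days, with top doses up to 600 or 1000 mg/kg depending on the compound. Lethality was recorded and expressed as an LD50 (mg/kg).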

HEK293 [3] = assay: Cytotoxicity against HEK293 cells assessed as reduction in cell viability after 24 hrs by MTT assay; type: cell-based; conditions: Homo sapiens, HEK293, 24 h
Method in brief: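 HEK293 or H9C2 cells grown in high-glucose DMEM with 10% FBS, exposed to compound for 24 h; viability by MTT, IC50 calculated.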

[4] = target: T1, Inhibitor of nuclear factor kappa-B kinase subunit beta (Homo sapiens); assay: Inhibition of IKKbeta (unknown origin) transfected in HEK293 cells assessed as reduction in TNFalpha-induced upregulation of COX2 mRNA expression at 200 to 1000 nM administered 6 hrs after TNFalpha stimulation measured for 24 hrs by quantitative RT-PCR analysis; type: cell-based
Method in brief: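 HEK293 cells pretreated with TNF-α (10 ng/mL) for 6 h, then given compound at 200 or 1000 nM for 24 h, in triplicate; iNOS, COX2 and MCP-1 mRNA relative to GAPDH by quantitative RT-PCR, 2−ΔΔCt method; mean ± SD from three experiments.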

[5] = Clearance in Sprague-Dawley rat at 10 mg/kg, iv measured up to 24 hrs by LC-MS/MS analysis; type: ADME, organism-based; conditions: in vivo
Method in brief: (§2)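 Rats dosed intravenously at 10 mg/kg; blood drawn from suborbital vein at 0, 2, 5, 15, 30, 60 min and 1.5, 2, 4, 6, 8, 12, 24 h; plasma levels by LC-MS/MS; parameters from concentration–time profiles, mean ± SD, n = 3.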

[6] = target: Kelch-like ECH-associated protein 1 (Homo sapiens) (UniProt Q14145); assay: Inhibition of Keap1/Nrf2 (unknown origin) interaction transfected in HEK293 cells assessed as activation of Nrf2 at 200 to 1000 nM after 48 hrs by ARE-driven luciferase reporter gene assay; type: cell-based
Sequence of Kelch-like ECH-associated protein 1 (Homo sapiens) (Q14145 whole entry): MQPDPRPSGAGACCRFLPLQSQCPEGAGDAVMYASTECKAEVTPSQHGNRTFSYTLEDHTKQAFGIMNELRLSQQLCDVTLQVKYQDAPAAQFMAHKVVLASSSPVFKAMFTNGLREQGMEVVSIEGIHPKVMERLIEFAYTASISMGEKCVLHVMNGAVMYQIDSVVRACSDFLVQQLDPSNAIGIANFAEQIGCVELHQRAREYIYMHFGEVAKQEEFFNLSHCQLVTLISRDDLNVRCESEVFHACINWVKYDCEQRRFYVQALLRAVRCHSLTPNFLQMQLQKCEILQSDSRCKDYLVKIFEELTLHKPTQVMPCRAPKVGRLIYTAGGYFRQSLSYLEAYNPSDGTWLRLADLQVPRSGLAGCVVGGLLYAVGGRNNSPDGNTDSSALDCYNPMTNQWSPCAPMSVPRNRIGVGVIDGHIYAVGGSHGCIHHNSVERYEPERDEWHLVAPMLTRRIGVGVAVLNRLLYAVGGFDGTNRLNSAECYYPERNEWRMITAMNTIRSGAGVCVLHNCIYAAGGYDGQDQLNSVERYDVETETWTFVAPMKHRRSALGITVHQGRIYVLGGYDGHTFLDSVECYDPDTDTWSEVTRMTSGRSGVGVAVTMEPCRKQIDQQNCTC
Method in brief: (§3)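 HEK293 cells (ATCC; high-glucose DMEM, 10% FBS) were treated in triplicate for 48 h. For the reporter read-out, cells were transfected with an ARE-dependent luciferase plasmid and luciferase activity was measured. For mRNA, total RNA was extracted with TRIzol and reverse transcribed, and target transcripts were quantified by qRT-PCR relative to GAPDH using the 2−ΔΔCt method. Three independent experiments, mean ± SD.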

HEK293 [7] = assay: Effect on Nfr2 mRNA expression in HEK293 cells harboring Keap1 at 200 to 1000 nM after 48 hrs by quantitative RT-PCR analysis; type: functional, cell-based; conditions: Homo sapiens
Method in brief: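 HEK293 cells treated in triplicate at 200 or 1000 nM for 48 h; Nrf2 mRNA relative to GAPDH by quantitative RT-PCR using the 2−ΔΔCt method; mean ± SD from three experiments.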

[8] = target: Kelch-like ECH-associated protein 1 (Homo sapiens) (UniProt Q14145); assay: Inhibition of Keap1/Nrf2 (unknown origin) interaction transfected in HEK293 cells assessed as upregulation of NQO1 mRNA expression at 200 to 1000 nM after 48 hrs by quantitative RT-PCR analysis; type: cell-based; method in brief: as §3
[9] = Solubility of compound in saline at 100 uM at pH 7.4 by HPLC analysis; type: physicochemical
Method in brief: (§4)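 Solubility was determined by an established HPLC method, in saline alone or in saline containing 1% 1,3-propylene glycol and 1% Tween 80.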

[10] = target: T1, Inhibitor of nuclear factor kappa-B kinase subunit beta (Homo sapiens); assay: Inhibition of IKKbeta (unknown origin) transfected in HEK293 cells assessed as mitigation of TNFalpha-induced increase in ratio of nuclear to cytosolic p65 at 200 to 1000 nM administered 6 hrs after TNFalpha stimulation measured for 24 hrs by Western blot method; type: cell-based; method in brief: as §1
[11] = Solubility of compound in saline containing 1% 1,3-propylene glycol/ 1% Tween 80 at 100 uM at pH 7.4 by HPLC analysis; type: physicochemical; method in brief: as §4
[12] = target: T1, Inhibitor of nuclear factor kappa-B kinase subunit beta (Homo sapiens); assay: Inhibition of IKKbeta (unknown origin) transfected in HEK293 cells assessed as reduction in TNFalpha-induced upregulation of MCP1 mRNA expression at 200 to 1000 nM administered 6 hrs after TNFalpha stimulation measured for 24 hrs by quantitative RT-PCR method
[13] = Half life in Sprague-Dawley rat at 10 mg/kg, iv measured up to 24 hrs by LC-MS/MS analysis; type: ADME, organism-based; conditions: in vivo; method in brief: as §2
[14] = target: T1, Inhibitor of nuclear factor kappa-B kinase subunit beta (Homo sapiens); assay: Inhibition of IKKbeta (unknown origin) transfected in HEK293 cells assessed as TNFalpha-induced NFkappaB activation at 200 to 1000 nM administered 6 hrs after TNFalpha stimulation measured for 24 hrs by NFkappaB-driven luciferase reporter gene assay; type: cell-based
Method in brief: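 HEK293 cells transfected with an NF-κB-driven luciferase reporter, stimulated with TNF-α and treated in triplicate; luciferase read with a dual-luciferase system.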

[15] = AUC (0 to t) in Sprague-Dawley rat at 10 mg/kg, iv measured up to 24 hrs by LC-MS/MS analysis; type: ADME, organism-based; parameters: dose 10 mg/kg, time < 24 hr, route intravenous; conditions: in vivo; method in brief: as §2

SMILES	inhibition [1]	LD50 at 168 h [2] [mg/kg]	IC50 (HEK293 [3]) [µM]	inhibition [4]	clearance [5] [L/h/kg]	inhibition [6]	Activity (HEK293 [7])	inhibition [8]	solubility at 100 µM ([9]; saline, pH 7.4) [mg/mL]	inhibition [10]	solubility at 100 µM ([11]; saline containing 1% 1,3-propylene glycol/1% Tween 80, pH 7.4) [mg/mL]	inhibition [12]	half-life [13] [h]	inhibition [14]	AUC(0-t) at 24 h [15] [µg·h/mL]	solubility ([9]; buffer, pH 7.4, 100 µM)	solubility ([11]; buffer, pH 7.4, 100 µM)
COC(=O)[C@@H](N)CCC(=O)Nc1ccc(COC2=C(C#N)[C@H](O)[C@]3(C)C4=CC(=O)[C@@H]5[C@@H]6CC(C)(C)CC[C@]6(C(=O)OC)CC[C@@]5(C)[C@]4(C)CC[C@H]3C2(C)C)cc1	Active	886	56.5	Active	20.4	Active	inactive	Active	0.0089 (≈ 0.0115 mM)	Active	12.2 (≈ 15.8 mM)	Active	1.31	Active	0.509	–	–
COC(=O)[C@]12CCC(C)(C)C[C@H]1[C@H]1C(=O)C=C3[C@@]4(C)C=C(C#N)C(=O)C(C)(C)[C@@H]4CC[C@@]3(C)[C@]1(C)CC2 [BARDOXOLONE METHYL]	Active	425	2.2	Active	4.68	Active	inactive	Active	–	Active	–	Active	4.41	Active	2.06	Insoluble	Insoluble
